Assay results from ChEMBL document CHEMBL4732230, “Design, synthesis, and biological evaluation of 4-benzoylamino-1H-pyrazole-3-carboxamide derivatives as potent CDK2 inhibitors” (Eur J Med Chem, 2021).
Calls of active or inactive are those of the source. The calls are words filed in the database; no cut-off is given here.

Legend:
CDK2/Cyclin A2 = CDK2/Cyclin A2 (Homo sapiens, UniProt P24941); experiment: Inhibition of CDK2/cyclin A2 (unknown origin) using FAM-labeled peptide and ATP as substrate preincubated for 10 mins followed by substrate addition by mobility shift assay; assay type: protein-complex assay
A2058 [1] = experiment: Antiproliferative activity against human A2058 cells assessed as reduction in cell viability measured after 96 hrs by Celltiter-Glo luminescent assay; assay type: functional, cell-based; details: A2058, 96 h
Summary of the method: (§1)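 Cells in DMEM (A2058, MRC5) or RPMI 1640 (MV4-11), each with 10% fetal bovine serum and 1% penicillin/streptomycin. Cells were plated in 96-well plates and exposed to serially concentrated compound for 96 h, with DMSO as control. Viability was read by CellTiter-Glo luminescence and IC50 derived.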

CDK7/Cyclin H/MNAT1 = CDK7/Cyclin H/MNAT1 (Homo sapiens, UniProt P50613); experiment: Inhibition of CDK7/cyclinH/MAT1 (unknown origin) using FAM-labeled peptide and ATP as substrate preincubated for 10 mins followed by substrate addition by mobility shift assay; assay type: protein-complex assay
Chain of CDK7/Cyclin H/MNAT1 (P51946 whole entry): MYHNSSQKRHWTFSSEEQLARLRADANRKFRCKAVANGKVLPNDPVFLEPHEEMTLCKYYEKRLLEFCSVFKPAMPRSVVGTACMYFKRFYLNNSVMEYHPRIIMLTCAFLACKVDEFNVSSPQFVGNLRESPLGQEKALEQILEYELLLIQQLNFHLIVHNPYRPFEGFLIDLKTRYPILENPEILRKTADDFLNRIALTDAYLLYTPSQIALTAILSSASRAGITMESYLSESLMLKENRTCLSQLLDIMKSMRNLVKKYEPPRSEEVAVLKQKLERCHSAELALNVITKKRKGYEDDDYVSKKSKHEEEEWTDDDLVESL
Chain of CDK7/Cyclin H/MNAT1 (P50613 whole entry): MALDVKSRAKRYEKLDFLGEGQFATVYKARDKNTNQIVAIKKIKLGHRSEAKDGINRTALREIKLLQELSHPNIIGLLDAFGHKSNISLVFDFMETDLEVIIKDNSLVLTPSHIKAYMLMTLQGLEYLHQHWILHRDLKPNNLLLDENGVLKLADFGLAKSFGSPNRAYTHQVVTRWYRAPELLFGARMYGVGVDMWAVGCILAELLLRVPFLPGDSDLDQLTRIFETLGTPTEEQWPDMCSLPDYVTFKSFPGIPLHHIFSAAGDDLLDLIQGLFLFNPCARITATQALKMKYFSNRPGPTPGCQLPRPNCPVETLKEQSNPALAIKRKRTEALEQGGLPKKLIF
Chain of CDK7/Cyclin H/MNAT1 (P51948 whole entry, further chain): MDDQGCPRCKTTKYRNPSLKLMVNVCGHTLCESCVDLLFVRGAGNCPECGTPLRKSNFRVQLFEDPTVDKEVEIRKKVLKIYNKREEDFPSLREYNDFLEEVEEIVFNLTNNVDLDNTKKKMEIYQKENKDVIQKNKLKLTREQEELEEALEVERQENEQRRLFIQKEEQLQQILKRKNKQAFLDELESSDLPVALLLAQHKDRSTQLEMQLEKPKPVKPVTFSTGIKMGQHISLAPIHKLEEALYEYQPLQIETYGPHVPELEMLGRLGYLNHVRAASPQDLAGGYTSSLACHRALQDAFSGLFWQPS
Summary of the method: (§2)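 Mobility shift assay in 50 mM HEPES pH 7.5 with 0.0015% Brij-35. Kinase was added to serially diluted compound in 10% DMSO and held 10 min at room temperature. FAM-labeled peptide and ATP were then added and the mixture incubated at 28 °C for the specified time. Reactions were stopped with EDTA-containing buffer.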

CDK9/cyclin T1 = CDK9/cyclin T1 (Homo sapiens, UniProt P50750); experiment: Inhibition of CDK9/cyclin T1 (unknown origin) using FAM-labeled peptide and ATP as substrate preincubated for 10 mins followed by substrate addition by mobility shift assay; assay type: protein-complex assay
Chain of CDK9/cyclin T1 (O60563 whole entry): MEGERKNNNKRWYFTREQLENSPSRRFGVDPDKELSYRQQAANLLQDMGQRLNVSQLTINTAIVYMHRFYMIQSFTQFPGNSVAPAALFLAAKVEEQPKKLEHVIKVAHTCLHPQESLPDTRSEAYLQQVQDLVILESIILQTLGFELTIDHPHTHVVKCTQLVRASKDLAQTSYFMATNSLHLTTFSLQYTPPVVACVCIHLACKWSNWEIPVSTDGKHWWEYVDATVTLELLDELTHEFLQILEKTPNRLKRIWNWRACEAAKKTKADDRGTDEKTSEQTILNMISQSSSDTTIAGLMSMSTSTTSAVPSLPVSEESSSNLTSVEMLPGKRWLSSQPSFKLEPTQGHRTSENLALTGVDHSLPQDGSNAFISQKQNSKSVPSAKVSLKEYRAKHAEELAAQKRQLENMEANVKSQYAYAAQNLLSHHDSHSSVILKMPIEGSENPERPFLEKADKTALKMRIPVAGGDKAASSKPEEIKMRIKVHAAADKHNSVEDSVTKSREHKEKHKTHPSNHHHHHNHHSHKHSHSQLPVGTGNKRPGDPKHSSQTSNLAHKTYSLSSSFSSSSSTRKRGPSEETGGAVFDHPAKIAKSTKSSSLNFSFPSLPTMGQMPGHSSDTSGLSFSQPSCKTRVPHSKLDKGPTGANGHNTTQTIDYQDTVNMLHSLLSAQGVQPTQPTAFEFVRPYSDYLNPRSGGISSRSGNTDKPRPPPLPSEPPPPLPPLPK
Chain of CDK9/cyclin T1 (P50750 whole entry): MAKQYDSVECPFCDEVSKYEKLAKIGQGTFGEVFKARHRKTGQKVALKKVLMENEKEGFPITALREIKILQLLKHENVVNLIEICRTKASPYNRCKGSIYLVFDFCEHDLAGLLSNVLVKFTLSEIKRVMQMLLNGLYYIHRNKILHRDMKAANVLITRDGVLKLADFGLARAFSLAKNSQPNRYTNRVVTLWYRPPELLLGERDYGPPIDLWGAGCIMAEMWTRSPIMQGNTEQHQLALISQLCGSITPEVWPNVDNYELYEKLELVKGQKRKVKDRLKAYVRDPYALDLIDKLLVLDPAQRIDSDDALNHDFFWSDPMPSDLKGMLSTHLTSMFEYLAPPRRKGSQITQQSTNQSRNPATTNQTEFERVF

CDK12/Cyclin K = CDK12/Cyclin K (Homo sapiens, UniProt Q9NYV4); experiment: Inhibition of CDK12/cyclin K (unknown origin) using FAM-labeled peptide and ATP as substrate preincubated for 10 mins followed by substrate addition by mobility shift assay; assay type: protein-complex assay; summary of the method: as §2
Chain of CDK12/Cyclin K (O75909 whole entry): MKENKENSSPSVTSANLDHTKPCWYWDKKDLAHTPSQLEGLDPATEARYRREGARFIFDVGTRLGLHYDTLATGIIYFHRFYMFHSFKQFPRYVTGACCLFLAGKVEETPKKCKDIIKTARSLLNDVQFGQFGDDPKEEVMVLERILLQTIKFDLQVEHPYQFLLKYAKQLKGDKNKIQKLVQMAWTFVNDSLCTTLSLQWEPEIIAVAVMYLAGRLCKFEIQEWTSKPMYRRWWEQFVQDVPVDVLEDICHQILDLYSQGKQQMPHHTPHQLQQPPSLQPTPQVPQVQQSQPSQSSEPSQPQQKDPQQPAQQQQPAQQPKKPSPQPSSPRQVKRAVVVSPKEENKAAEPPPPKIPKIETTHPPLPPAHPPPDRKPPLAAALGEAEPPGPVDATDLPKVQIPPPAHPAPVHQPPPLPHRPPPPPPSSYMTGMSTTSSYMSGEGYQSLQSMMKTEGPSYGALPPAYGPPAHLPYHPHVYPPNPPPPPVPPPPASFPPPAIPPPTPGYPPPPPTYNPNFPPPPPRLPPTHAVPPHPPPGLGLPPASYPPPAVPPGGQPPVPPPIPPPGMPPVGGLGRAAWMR
Chain of CDK12/Cyclin K (Q9NYV4 whole entry): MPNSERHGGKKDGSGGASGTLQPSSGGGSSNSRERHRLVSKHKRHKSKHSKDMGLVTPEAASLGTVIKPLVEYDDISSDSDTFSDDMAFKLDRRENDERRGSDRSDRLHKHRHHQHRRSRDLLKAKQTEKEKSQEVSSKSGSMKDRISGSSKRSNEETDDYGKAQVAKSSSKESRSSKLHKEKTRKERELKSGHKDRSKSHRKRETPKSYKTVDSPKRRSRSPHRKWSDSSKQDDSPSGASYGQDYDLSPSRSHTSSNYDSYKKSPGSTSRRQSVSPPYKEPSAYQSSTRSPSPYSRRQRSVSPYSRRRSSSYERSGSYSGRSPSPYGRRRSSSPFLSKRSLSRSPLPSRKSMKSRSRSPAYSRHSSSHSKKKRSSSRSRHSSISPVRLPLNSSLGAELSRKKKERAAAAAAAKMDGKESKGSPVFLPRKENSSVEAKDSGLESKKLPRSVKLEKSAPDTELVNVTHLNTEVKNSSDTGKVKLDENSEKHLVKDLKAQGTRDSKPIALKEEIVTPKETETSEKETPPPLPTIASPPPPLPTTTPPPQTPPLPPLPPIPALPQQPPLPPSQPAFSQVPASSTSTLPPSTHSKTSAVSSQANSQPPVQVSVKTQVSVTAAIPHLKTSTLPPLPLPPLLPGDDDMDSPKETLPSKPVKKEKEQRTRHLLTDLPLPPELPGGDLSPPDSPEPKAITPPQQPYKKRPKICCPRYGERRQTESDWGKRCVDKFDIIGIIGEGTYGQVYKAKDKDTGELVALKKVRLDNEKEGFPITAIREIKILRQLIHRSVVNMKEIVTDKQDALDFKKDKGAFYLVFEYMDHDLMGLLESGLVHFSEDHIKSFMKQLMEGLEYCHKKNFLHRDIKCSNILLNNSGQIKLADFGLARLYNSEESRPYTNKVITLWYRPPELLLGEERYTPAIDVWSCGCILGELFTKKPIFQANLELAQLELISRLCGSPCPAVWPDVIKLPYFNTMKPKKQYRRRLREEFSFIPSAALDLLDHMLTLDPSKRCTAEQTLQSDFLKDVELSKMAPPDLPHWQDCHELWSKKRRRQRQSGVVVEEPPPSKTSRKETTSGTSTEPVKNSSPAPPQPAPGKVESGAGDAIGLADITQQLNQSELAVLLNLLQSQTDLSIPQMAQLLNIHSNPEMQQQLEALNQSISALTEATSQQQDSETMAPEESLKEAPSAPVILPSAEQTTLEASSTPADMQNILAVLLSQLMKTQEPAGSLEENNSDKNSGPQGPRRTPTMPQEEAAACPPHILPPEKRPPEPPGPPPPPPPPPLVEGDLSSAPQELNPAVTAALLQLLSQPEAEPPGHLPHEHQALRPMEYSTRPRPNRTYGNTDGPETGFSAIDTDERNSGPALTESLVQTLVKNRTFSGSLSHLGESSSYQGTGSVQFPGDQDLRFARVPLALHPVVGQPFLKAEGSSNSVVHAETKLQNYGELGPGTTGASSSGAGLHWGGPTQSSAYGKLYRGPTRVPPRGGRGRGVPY

MV4-11 = experiment: Antiproliferative activity against human MV4-11 cells assessed as reduction in cell viability measured after 96 hrs by Celltiter-Glo luminescent assay; assay type: functional, cell-based; details: MV4-11, 96 h; summary of the method: as §1
MRC5 = experiment: Cytotoxicity against human MRC5 cells assessed as reduction in cell viability measured after 96 hrs by Celltiter-Glo luminescent assay; assay type: cell-based; details: MRC5, 96 h; summary of the method: as §1
[2] = Cytotoxicity against human LX2 cells assessed as inhibition of cell growth at 100 uM measured after 96 hrs by Celltiter-Glo luminescent assay; assay type: cell-based
Summary of the method: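 LX2 cells grown in DMEM with 10% fetal bovine serum and 1% penicillin/streptomycin, plated in 96-well plates. They were treated with compound at […] or DMSO control for 96 h. Viability was read by CellTiter-Glo luminescence and expressed as percent inhibition.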

[3] = biological target: Cyclin-dependent kinase 2 (Homo sapiens) (UniProt P24941); experiment: Inhibition of CDK2 in human MV4-11 cells assessed as reduction in Rb phosphorylation at Ser807/811 after 24 to 48 hrs by immunoblot analysis; assay type: cell-based; details: dose 0.375-6 µM, time lower […], time upper 48.0 hrs
Summary of the method: (§3)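 MV4-11 cells treated with compound for 24 h or 48 h. Lysates were separated on 8% or 10% SDS-PAGE and transferred to nitrocellulose. Membranes were immunoblotted for phospho-Rb Ser780, phospho-Rb Ser807/811 and total Rb, with β-actin as loading control. Detection used HRP secondary at 1:10,000 and ECL.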

[4] = biological target: Cyclin-dependent kinase 2 (Homo sapiens) (UniProt P24941); experiment: Inhibition of CDK2 in human MV4-11 cells assessed as reduction in Rb phosphorylation at Ser807/811 at 0.375 to 6 uM by immunoblot analysis; assay type: cell-based; details: dose 0.375-6 µM, time lower […], time upper 48.0 hrs, TDE = time-dependent effect; summary of the method: as §3
[5] = biological target: Cyclin-dependent kinase 2 (Homo sapiens) (UniProt P24941); experiment: Inhibition of CDK2 in human MV4-11 cells assessed as reduction in Rb phosphorylation at Ser780 after 24 to 48 hrs by immunoblot analysis; assay type: cell-based; details: dose 0.375-6 µM, time lower […], time upper 48.0 hrs; summary of the method: as §3
[6] = biological target: Cyclin-dependent kinase 2 (Homo sapiens) (UniProt P24941); experiment: Inhibition of CDK2 in human MV4-11 cells assessed as reduction in Rb phosphorylation at Ser780 at 0.375 to 6 uM by immunoblot analysis; assay type: cell-based; details: dose 0.375-6 µM, time lower […], time upper 48.0 hrs, TDE = time-dependent effect; summary of the method: as §3
[7] = biological target: Cyclin-dependent kinase 2 (Homo sapiens) (UniProt P24941); experiment: Inhibition of CDK2 in human A2058 cells assessed as downregulation of Mcl-1 expression at 0.1875 to 1.5 uM after 24 hrs by immunoblot analysis; assay type: cell-based; details: dose 0.1875-1.5 µM
A2058 [8] = experiment: Induction of cell cycle arrest in human A2058 cells assessed as accumulation at G1 phase at 0.4 uM after 24 hrs by propidium iodide/RNase staining based flow cytometric analysis (reference value: 48.05 %); assay type: functional
A2058 [9] = experiment: Induction of cell cycle arrest in human A2058 cells assessed as accumulation at G2 phase at 0.4 uM after 24 hrs by propidium iodide/RNase staining based flow cytometric analysis (reference value: 21.19 %); assay type: functional
A2058 [10] = experiment: Induction of cell cycle arrest in human A2058 cells assessed as accumulation at S phase at 0.4 uM after 24 hrs by propidium iodide/RNase staining based flow cytometric analysis (reference value: 30.76 %); assay type: functional
A2058 [11] = experiment: Induction of apoptosis in human A2058 cells assessed as viable cells at 1 uM measured after 48 hrs by Annexin V-FITC/propidium iodide staining based flow cytometry (reference value: 94.6 %); assay type: functional; details: read-out: Activity
A2058 [12] = experiment: Induction of apoptosis in human A2058 cells assessed as early apoptotic cells at 1 uM measured after 48 hrs by Annexin V-FITC/propidium iodide staining based flow cytometry (reference value: 3.13 %); assay type: functional
A2058 [13] = experiment: Induction of apoptosis in human A2058 cells assessed as necrotic cells at 1 uM measured after 48 hrs by Annexin V-FITC/propidium iodide staining based flow cytometry (reference value: 0.37 %); assay type: functional
A2058 [14] = experiment: Induction of apoptosis in human A2058 cells assessed as viable cells at 0.4 uM measured after 48 hrs by Annexin V-FITC/propidium iodide staining based flow cytometry (reference value: 94.6 %); assay type: functional; details: read-out: Activity
A2058 [15] = experiment: Induction of apoptosis in human A2058 cells assessed as early apoptotic cells at 0.4 uM measured after 48 hrs by Annexin V-FITC/propidium iodide staining based flow cytometry (reference value: 3.13 %); assay type: functional
A2058 [16] = experiment: Induction of apoptosis in human A2058 cells assessed as late apoptotic cells at 0.4 uM measured after 48 hrs by Annexin V-FITC/propidium iodide staining based flow cytometry (reference value: 1.85 %); assay type: functional
A2058 [17] = experiment: Induction of apoptosis in human A2058 cells assessed as necrotic cells at 0.4 uM measured after 48 hrs by Annexin V-FITC/propidium iodide staining based flow cytometry (reference value: 0.37 %); assay type: functional
A2058 [18] = experiment: Induction of apoptosis in human A2058 cells assessed as viable cells at 0.2 uM measured after 48 hrs by Annexin V-FITC/propidium iodide staining based flow cytometry (reference value: 94.6 %); assay type: functional; details: read-out: Activity
A2058 [19] = experiment: Induction of apoptosis in human A2058 cells assessed as late apoptotic cells at 0.2 uM measured after 48 hrs by Annexin V-FITC/propidium iodide staining based flow cytometry (reference value: 1.85 %); assay type: functional
A2058 [20] = experiment: Induction of apoptosis in human A2058 cells assessed as necrotic cells at 0.2 uM measured after 48 hrs by Annexin V-FITC/propidium iodide staining based flow cytometry (reference value: 0.37 %); assay type: functional

## NC(=O)c1ccc(-c2ccc(F)c(C(=O)Nc3c[nH]nc3C(=O)Nc3ccc(F)cc3)c2F)cn1
CDK2/Cyclin A2
  IC50: 0.058 µM
A2058 [1]
  IC50: 0.295 µM
CDK7/Cyclin H/MNAT1
  IC50: > 18 µM
CDK9/cyclin T1
  IC50: 1.12 µM
CDK12/Cyclin K
  IC50: > 18 µM
MV4-11
  IC50: 0.252 µM
MRC5
  IC50: 54.8 µM
[2]
  inhibition at 96 h, 100 µM: 32.5%
[3]
  inhibition: Dose-dependent effect
[4]
  inhibition: Tde
[5]
  inhibition: Dose-dependent effect
[6]
  inhibition: Tde
[7]
  inhibition: Active
A2058 [8]
  Activity: 48.05%
A2058 [9]
  Activity: 41.44%
A2058 [10]
  Activity: 39.82%
A2058 [11]
  viability at 1 µM: 23.7%
A2058 [12]
  Activity: 40%
A2058 [13]
  Activity: 7.66%
A2058 [14]
  viability at 0.4 µM: 55.1%
A2058 [15]
  Activity: 21.7%
A2058 [16]
  Activity: 14.6%
A2058 [17]
  Activity: 8.32%
A2058 [18]
  viability at 0.2 µM: 87.3%
A2058 [19]
  Activity: 4.75%
A2058 [20]
  Activity: 3.41%
